{"data": "Published values of several laboratories", "target": "SRSF protein kinase 2 (SRPK2, Homo sapiens, UniProt P78362)", "note": "Lines come from different studies, so protocols differ."}
{"Structure (SMILES)": "Cc1ccc(Nc2nccc(N(C)c3ccc4c(C)n(C)nc4c3)n2)cc1S(N)(=O)=O", "test": "enzyme activity, inhibitor", "conditions": "0.3 µM", "endpoint": "inhibition", "value": "-9%"}
{"Structure (SMILES)": "Cn1c2c(Cl)c(Cl)ccc2c2cc(N)[nH]c(=O)c21", "test": "thermal stability, DSF", "conditions": "10 µM", "endpoint": "ΔTm", "value": "0.1 °C"}
{"Structure (SMILES)": "Cc1ccc(C(=O)Nc2ccc(CN3CCN(C)CC3)c(C(F)(F)F)c2)cc1C#Cc1cnc2cccnn12", "test": "enzyme activity, inhibitor", "conditions": "23.5 nM", "endpoint": "remaining activity", "value": "94%"}
{"Structure (SMILES)": "O=C(NS(=O)(=O)c1ccc(NCC2CCOCC2)c([N+](=O)[O-])c1)c1ccc(N2CCN(Cc3ccc(C(F)(F)F)cc3-c3ccc(Cl)cc3)CC2)cc1Oc1cnc2[nH]ccc2c1", "test": "cell-free assay, competition with immobilised ligand", "conditions": "1 µM", "endpoint": "remaining binding", "value": "100%"}
{"Structure (SMILES)": "C#Cc1cccc(Nc2ncnc3cc(OCCOC)c(OCCOC)cc23)c1", "test": "cell-free assay", "conditions": "0.5 µM", "endpoint": "remaining signal", "value": "101%"}
{"Structure (SMILES)": "Cn1c2c(c3ccc(Cl)c(Cl)c31)C(C#N)C1(CCCC1)NC2=O (centres unmarked)", "test": "thermal stability, DSF", "conditions": "10 µM", "endpoint": "ΔTm", "value": "0 °C"}
{"Structure (SMILES)": "CN1CC(Oc2cnc(C#N)cc2-c2ccn3nc(NC(=O)C4CC4)cc3c2)C1", "test": "enzyme activity, inhibitor", "conditions": "1 µM", "endpoint": "inhibition", "value": "6%"}
{"Structure (SMILES)": "O=C(O)c1cc(-c2ccc(C3CCNCC3)cc2)c2ccc(-c3ccc(C(F)(F)F)cc3)cc2c1", "test": "cell-free assay, competition with immobilised ligand", "conditions": "1 µM", "endpoint": "remaining binding", "value": "100%"}
{"Structure (SMILES)": "COc1cc2ncnc(Nc3ccc(Oc4ccccc4)c(C)c3C)c2cc1OC", "test": "enzyme activity, inhibitor", "conditions": "1 µM", "endpoint": "inhibition", "value": "-3%"}
{"Structure (SMILES)": "CNC(=O)c1cc(Oc2ccc(NC(=O)Nc3ccc(Cl)c(C(F)(F)F)c3)cc2)ccn1", "test": "enzyme activity, inhibitor", "conditions": "0.3 µM", "endpoint": "inhibition", "value": "2%"}
{"Structure (SMILES)": "Cc1ccc(NC(=O)c2ccc(C)c(C(F)(F)F)c2)cc1C#Cc1nn(C2CCC(O)CC2)c2ncnc(N)c12 (centres unmarked)", "test": "cell-free assay", "conditions": "10 µM", "endpoint": "remaining signal", "value": "107%"}
{"Structure (SMILES)": "CN([C@@H]1CCc2c(CC(=O)O)c3ccccc3n2C1)S(=O)(=O)c1ccc(F)cc1", "test": "cell-free assay, competition with immobilised ligand", "conditions": "1 µM", "endpoint": "remaining binding", "value": "100%"}
{"Structure (SMILES)": "CCN(CC)CCNC(=O)c1c(C)[nH]c(/C=C2\\C(=O)Nc3ccc(F)cc32)c1C", "test": "enzyme activity, inhibitor", "conditions": "0.3 µM", "endpoint": "inhibition", "value": "6%"}
{"Structure (SMILES)": "Cn1c2c(Cl)c(Cl)ccc2c2cc[nH]c(=O)c21", "test": "thermal stability, DSF", "conditions": "10 µM", "endpoint": "ΔTm", "value": "-0.2 °C"}
{"Structure (SMILES)": "CCN(CC)c1ccc(C2=NNC(=O)CC2C)cc1[N+](=O)[O-] (centres unmarked)", "test": "enzyme activity, inhibitor", "conditions": "10 µM", "endpoint": "remaining activity", "value": "100%"}
{"Structure (SMILES)": "COc1cc(-c2cc(-c3ccc(N4CCNCC4)cc3)cnc2C)cc(OC)c1OC", "test": "enzyme activity, inhibitor", "conditions": "0.1 µM", "endpoint": "inhibition", "value": "2%"}
{"Structure (SMILES)": "N#CCCc1ccc2c(c1)-c1[nH]c3ccc([N+](=O)[O-])cc3c1CC(=O)N2", "test": "cell-free assay", "conditions": "0.5 µM", "endpoint": "remaining signal", "value": "109%"}
{"Structure (SMILES)": "CC(C)(C)c1nc(-c2cccc(NS(=O)(=O)c3c(F)cccc3F)c2F)c(-c2ccnc(N)n2)s1", "test": "enzyme activity, inhibitor, radiometric", "conditions": "1 µM", "endpoint": "remaining activity", "value": "111%"}
{"Structure (SMILES)": "CN(C)CC#Cc1ccc(OCCCc2sc(N3CCc4cccc(C(=O)Nc5nc6ccccc6s5)c4C3)nc2C(=O)O)c(F)c1", "test": "cell-free assay, competition with immobilised ligand", "conditions": "1 µM", "endpoint": "remaining binding", "value": "100%"}
{"Structure (SMILES)": "COc1cc(Cl)c(C(=O)N[C@@H](CN[C@H]2CC[C@@H](N)CC2)Cc2ccc(C#N)cc2)cc1-c1ccc(CN[C@H](C)c2ccc(C)cc2)o1", "test": "enzyme activity, inhibitor", "conditions": "1 µM", "endpoint": "remaining activity", "value": "98%"}
{"Structure (SMILES)": "Cn1c2c(c3ccc(Cl)c(Cl)c31)C(C#N)C1(CCOCC1)NC2=O (centres unmarked)", "test": "thermal stability, DSF", "conditions": "10 µM", "endpoint": "ΔTm", "value": "0.2 °C"}
{"Structure (SMILES)": "CNC(=O)c1ccc(Nc2ncc(C(F)(F)F)c(NCc3nccnc3N(C)S(C)(=O)=O)n2)cc1", "test": "cell-free assay, competition with immobilised ligand", "conditions": "0.1 µM", "endpoint": "remaining binding", "value": "100%"}
{"Structure (SMILES)": "N#CC1c2c([nH]c3c(Cl)c(Cl)ccc23)C(=O)NC12CCCCC2 (racemic)", "test": "thermal stability, DSF", "conditions": "10 µM", "endpoint": "ΔTm", "value": "0.7 °C"}
{"Structure (SMILES)": "O=C(Nc1cnn(-c2csc(C(=O)NC3COC3)c2)c1)Nc1ccccc1Cl", "test": "enzyme activity, inhibitor", "conditions": "5 µM", "endpoint": "remaining activity", "value": "95.6%"}
{"Structure (SMILES)": "C[C@@H]1CN(c2cc(-c3n[nH]c4ccc(OC5(C)CC5)cc34)ncn2)C[C@H](C)O1", "test": "cell-free assay, competition with immobilised ligand", "conditions": "0.1 µM", "endpoint": "remaining binding", "value": "79%"}
{"Structure (SMILES)": "C[C@@H]1CCN(C(=O)CC#N)C[C@@H]1N(C)c1ncnc2[nH]ccc12", "test": "cell-free assay, inhibitor", "conditions": "0.5 µM", "endpoint": "remaining signal", "value": "90.7%"}
{"Structure (SMILES)": "Cc1cc(NC(=O)c2cccc3cc(-c4cccc5[nH]nc(N)c45)ccc23)ccc1F", "test": "enzyme activity, inhibitor", "conditions": "0.1 µM", "endpoint": "activity vs control", "value": "103%"}
{"Structure (SMILES)": "CCOCCn1cc(C(=O)Nc2ccc(-n3nc(-c4cccnc4)cc3C(F)(F)F)cn2)ccc1=O", "test": "cell-free assay, competition with immobilised ligand", "conditions": "1 µM", "endpoint": "remaining binding", "value": "100%"}
{"Structure (SMILES)": "CCCS(=O)(=O)Nc1ccc(F)c(C(=O)c2c[nH]c3ncc(-c4ccc(Cl)cc4)cc23)c1F", "test": "enzyme activity, inhibitor", "conditions": "1 µM", "endpoint": "inhibition", "value": "< 10%"}
{"Structure (SMILES)": "CNCc1ccccc1-c1csc([C@@H](C)Nc2nc(C)nc3cc(OC)c(OC)cc23)c1", "test": "cell-free assay, competition with immobilised ligand", "conditions": "1 µM", "endpoint": "remaining binding", "value": "61%"}
{"Structure (SMILES)": "CC(C)(O)[C@H]1CC[C@H](Nc2ccc3ncc(-c4cccc(C(F)(F)F)c4)n3n2)CC1", "test": "enzyme activity, inhibitor", "conditions": "1 µM", "endpoint": "remaining activity", "value": "94.5%"}
{"Structure (SMILES)": "CC1(C)NC(=O)c2[nH]c3c(Cl)c(Cl)ccc3c2C1C#N (centres unmarked)", "test": "thermal stability, DSF", "conditions": "10 µM", "endpoint": "ΔTm", "value": "0.4 °C"}
